In ChEMBL document CHEMBL5385915 (J Med Chem, 2024):
Values after ≈ are worked out from the molar mass of the structure shown. Active and inactive are the calls of the source. The rule behind the calls is not given here.

Legend:
[1] = tested on: Mycolicibacterium smegmatis; assay: Antimycobacterial activity against Mycobacterium smegmatis MC(2)155 assessed as reduction in microbial growth incubated for 24 hrs by resazurin dye based assay; assay type: functional
[2] = Lipophilicity, log P of the compound; assay type: physicochemical; settings: octanol/water
[3] = tested on: Mycobacterium tuberculosis; assay: Bactericidal activity against Mycobacterium tuberculosis H37Rv assessed as reduction in viable count at 96 uM incubated for 10 days by CV-AM staining based flow cytometry analysis; assay type: functional; settings: time 10 day
Procedure, shortened: (§1)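 H37Rv from time-kill wells (3–96 μM, 0.1% DMSO vehicle) at each time point, stained in quadruplicate 1 h, 37 °C, dark with 20 μM CV-AM and/or 20 μM Sytox Green; fixed 4% formaldehyde 1 h; flow cytometry (405/488 nm lasers); singlets gated by FSC area/height, quadrant gates P1–P4.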

[4] = tested on: Mycolicibacterium smegmatis; assay: Inhibition of macromolecule biosynthesis in Mycobacterium smegmatis assessed as reduction in incorporation of [3H]-thymidine in DNA at 0.75 times MIC incubated for 36 hrs; assay type: functional, organism-based
[5] = tested on: Mycobacterium tuberculosis; assay: Bactericidal activity against Mycobacterium tuberculosis H37Rv assessed as reduction in viable count at 96 uM incubated for 14 days by CV-AM staining based flow cytometry analysis; assay type: functional; settings: time 14 day; procedure, shortened: as §1
[6] = Metabolic stability in mouse hepatocyte assessed as intrinsic clearance measured upto 60 mins […] by LC-MS/MS analysis; assay type: ADME, cell-based; settings: hepatocytes, 1 h
Procedure, shortened: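 Mouse hepatocytes at 0.5 × 10^6 cells/mL incubated with 1 μM compound at 37 °C, sampled at 0, 10, 20, 30, 45 and 60 min. Disappearance with and without hepatocytes measured by LC-MS/MS; output is mean CLint and t1/2. Duplicate per compound, with up to three species-specific controls.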

[7] = tested on: Mycolicibacterium smegmatis; assay: Inhibition of cell wall biosynthesis in Mycobacterium smegmatis assessed as reduction in trehalose monomycolate accumulation at 0.5 to 5 times MIC incubated for 6 hrs in presence of [14C]acetate by MPA staining based TLC analysis; assay type: functional, organism-based
[8] = tested on: Corynebacterium glutamicum; assay: Inhibition of mycolic acid biosynthesis in Corynebacterium glutamicum pks13 at 0.5 to 5 times MIC incubated for 6 hrs by TLC based autoradiography analysis; assay type: functional, organism-based
[9] = tested on: Mycobacterium tuberculosis; assay: Bactericidal activity against Mycobacterium tuberculosis H37Rv assessed as reduction in bacterial count at […] uM incubated for 14 days by time kill assay; assay type: functional; settings: time 14 day
Procedure, shortened: (§2)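 Time-kill: 2-fold dilutions 96–3 μM in CMM MOD2, 0.1% DMSO vehicle; start 1×10^6 CFU/mL, 37 °C, 200 rpm; sampled days 0, 2, 6, 10, 14; 10-fold dilutions spotted in triplicate on 7H10, counted after 3 weeks; three biological repeats; factorial ANOVA with Tukey post hoc.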

[10] = tested on: Corynebacterium glutamicum; assay: Inhibition of mycolic acid biosynthesis in Corynebacterium glutamicum harboring MmpL3 at 0.5 to 5 times MIC incubated for 6 hrs by TLC based autoradiography analysis; assay type: functional, organism-based
[11] = tested on: Mycolicibacterium smegmatis; assay: Inhibition of macromolecule biosynthesis in Mycobacterium smegmatis assessed as reduction in incorporation of [3H]-leucine in protein at 0.75 times MIC incubated for 36 hrs; assay type: functional, organism-based
[12] = tested on: Mycobacterium tuberculosis; assay: Bactericidal activity against Mycobacterium tuberculosis H37Rv assessed as reduction in bacterial count at […] uM incubated for 6 days by time kill assay; assay type: functional; settings: time 6 day; procedure, shortened: as §2
[13] = tested on: Mycobacterium tuberculosis; assay: Bactericidal activity against Mycobacterium tuberculosis H37Rv assessed as reduction in viable count at 96 uM incubated for 14 days by sytox green staining based flow cytometry analysis; assay type: functional, organism-based; settings: time 14.0 day; procedure, shortened: as §1
[14] = tested on: Mycolicibacterium smegmatis; assay: Inhibition of macromolecule biosynthesis in Mycobacterium smegmatis assessed as reduction in incorporation of [3H]-uridine in RNA at 0.75 times MIC incubated for 36 hrs; assay type: functional, organism-based
[15] = tested on: Mycolicibacterium smegmatis; assay: Inhibition of cell wall biosynthesis in Mycobacterium smegmatis assessed as reduction in trehalose dimycolate accumulation at 0.5 to 5 times MIC incubated for 6 hrs in presence of [14C]acetate by alpha-napthol staining based TLC analysis; assay type: functional, organism-based
[16] = tested on: Mycobacterium tuberculosis; assay: Bactericidal activity against Mycobacterium tuberculosis H37Rv assessed as reduction in viable count at 96 uM incubated for 6 days by CV-AM staining based flow cytometry analysis; assay type: functional; settings: time 6 day; procedure, shortened: as §1
[17] = tested on: Mycobacterium tuberculosis; assay: Bactericidal activity against Mycobacterium tuberculosis H37Rv incubated for 6 to 10 days by time kill assay; assay type: functional, organism-based; settings: dose <= 96.0 µM, time 6-10 day; procedure, shortened: as §2
[18] = tested on: Mycobacterium tuberculosis; assay: Bactericidal activity against Mycobacterium tuberculosis H37Rv assessed as reduction in viable count at 48 uM incubated for 6 days by sytox green staining based flow cytometry analysis; assay type: functional; settings: time 6 day; procedure, shortened: as §1
[19] = tested on: Mycolicibacterium smegmatis; assay: Inhibition of macromolecule biosynthesis in Mycobacterium smegmatis assessed as reduction in incorporation of [3H]-diaminopimelic acid in peptidoglycan at 1 times MIC incubated for 6 hrs; assay type: functional, organism-based
[20] = tested on: Mycobacterium tuberculosis; assay: Bactericidal activity against Mycobacterium tuberculosis H37Rv assessed as reduction in viable count at 48 uM incubated for 14 days by sytox green staining based flow cytometry analysis; assay type: functional; settings: time 14 day; procedure, shortened: as §1
[21] = tested on: Corynebacterium glutamicum; assay: Inhibition of mycolic acid biosynthesis in Corynebacterium glutamicum at 0.5 to 5 times MIC incubated for 6 hrs by TLC based autoradiography analysis; assay type: functional, organism-based
[22] = tested on: Mycolicibacterium smegmatis; assay: Inhibition of mycolic acid biosynthesis in Mycobacterium smegmatis at 5 times MIC incubated for 12 hrs in presence of [14C]acetate by TLC based autoradiography analysis; assay type: functional, organism-based
[23] = Efflux ratio of permeability across basolateral to apical side over apical to basolateral side in human Caco-2 cells incubated for 2 hrs by LC-MS/MS analysis; assay type: ADME, cell-based
[24] = tested on: Mycobacterium tuberculosis; assay: Antitubercular activity against drug-sensitive Mycobacterium tuberculosis H37Rv pTYOK assessed as inhibition of bacterial growth measured upto 3 days by luminometer based analysis; assay type: functional; settings: 72 h, time <= 3 day
[25] = tested on: Mycobacterium tuberculosis; assay: Antitubercular activity against drug-sensitive Mycobacterium tuberculosis H37Rv assessed as inhibition of bacterial growth measured for 7 days by REMA analysis; assay type: functional; settings: 168 h, time 7 day
Procedure, shortened: (§3)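 REMA: 2-fold dilutions in CMM MOD2 medium, wells inoculated at 1×10^6 CFU/mL, 7 days at 37 °C with 200 rpm agitation; resazurin (0.02% w/v in PBS pH 7.4, 5% Tween 80) then 6 h at room temperature; OD570 vs vehicle; MIC99 by modified Gompertz function; three biological replicates.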

[26] = Metabolic stability in mouse liver microsome assessed as intrinsic clearance measured upto 30 mins in presence of NADPH by LC-MS/MS analysis; assay type: ADME; settings: liver microsomes, read-out: CLH
Procedure, shortened: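 1 μM compound with 0.5 mg/mL mouse liver microsomes, with or without NADPH (1 mM), 37 °C, sampled at 0, 5, 10, 15 and 30 min. Parent loss followed by LC-MS/MS, giving mean CLint and t1/2. Two replicates per compound; up to three species-specific control compounds included.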

[27] = tested on: Mycobacterium tuberculosis; assay: Antitubercular activity against Mycobacterium tuberculosis 1192/015 assessed as inhibition of bacterial growth measured for 7 days by REMA analysis; assay type: functional; settings: 1192/015, 168 h, time 7 day; procedure, shortened: as §3
[28] = Kinetic solubility in pH 7.4 PBS incubated for 5 mins by UV-spectrophotometry analysis; assay type: physicochemical; settings: read-out: Kinetic_solubility
Procedure, shortened: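 Compounds from 10 mM DMSO stock diluted in PBS pH 7.4 to a seven-point series (0.2–100 μM), final DMSO 1%, shaken 5 min at 25 °C. Turbidity read by UV at 620 nm; Log_S converted to solubility as S = 10^LogS. Nicardipine control; triplicate.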

HepG2 [29] = assay: Cytotoxicity against human HepG2 cells assessed as reduction in cell viability incubated for 24 hrs in presence of glucose by MTT assay; assay type: functional, cell-based; settings: HepG2, 24 h
[30] = tested on: Mycobacterium tuberculosis; assay: Bactericidal activity against Mycobacterium tuberculosis H37Rv assessed as reduction in viable count at 48 uM incubated for 6 days by CV-AM staining based flow cytometry analysis; assay type: functional; settings: time 6 day; procedure, shortened: as §1
[31] = tested on: Mycobacterium tuberculosis; assay: Bactericidal activity against Mycobacterium tuberculosis H37Rv assessed as reduction in viable count at 48 uM incubated for 10 days by CV-AM staining based flow cytometry analysis; assay type: functional; settings: time 10 day; procedure, shortened: as §1
[32] = tested on: Mycobacterium tuberculosis; assay: Bactericidal activity against Mycobacterium tuberculosis H37Rv assessed as reduction in viable count at 48 uM incubated for 14 days by CV-AM staining based flow cytometry analysis; assay type: functional; settings: time 14 day; procedure, shortened: as §1
[33] = tested on: Mycolicibacterium smegmatis; assay: Inhibition of cell wall biosynthesis in Mycobacterium smegmatis assessed as formation of cytoplasmic membrane phospholipids at 0.5 to 5 times MIC incubated for 6 hrs in presence of [14C]acetate by TLC based autoradiography analysis; assay type: functional, organism-based
HepG2 [34] = assay: Cytotoxicity against human HepG2 cells assessed as reduction in cell viability incubated for 24 hrs in presence of galactose by MTT assay; assay type: functional, cell-based; settings: HepG2, 24 h

Brc1ccccc1CN1[C@H](CN2CCCC2)C[C@@H]1c1ccccc1 (racemic)
MIC99 [1]: 30.5 µM
logP [2]: 4.84

Clc1cc(Cl)cc([C@H]2C[C@@H](CN3CCCC3)N2Cc2ccccc2Br)c1 (racemic)
MIC99 [1]: 14 µM
logP [2]: 6.05

COCCNC[C@@H]1C[C@H](c2ccc(OC(F)(F)F)cc2)N1Cc1ccccc1OC(F)(F)F (racemic)
MIC99 [1]: 29 µM
logP [2]: 6.1

CNC[C@@H]1C[C@H](c2ccc(OC(F)(F)F)cc2)N1Cc1ccccc1OC(F)(F)F (racemic)
Activity [3]: 0.08%
inhibition [4]: inactive
Activity [5]: 0.011%
intrinsic clearance (CLint) [6]: < 60 µL/min/mg
inhibition [7]: Active
inhibition [8]: Active
Activity [9]: 3.99 log10CFU/ml
inhibition [10]: Active
inhibition [11]: inactive
Activity [12]: 3.28 log10CFU/ml
Activity [13]: Active
inhibition [14]: inactive
inhibition [15]: Active
Activity [16]: 0.043%
Activity [17]: Dose-Dependent Effect
logP [2]: 6.14
Activity [18]: 0.027%
inhibition [19]: Active
Activity [20]: 0.068%
inhibition [21]: Active
inhibition [22]: Active

C#CCNC[C@@H]1C[C@H](c2cc(Br)cc(Br)c2)N1Cc1ccccc1Br (racemic)
MIC99 [1]: 100 µM
logP [2]: 5.82

CC(C)NC[C@@H]1C[C@H](c2ccccc2)N1Cc1ccccc1OC(F)(F)F (racemic)
MIC99 [1]: 87 µM
logP [2]: 5.49

FC(F)(F)c1cc([C@H]2C[C@@H](CN3CCCC3)N2Cc2ccccc2Br)cc(C(F)(F)F)c1 (racemic)
intrinsic clearance (CLint) [6]: < 60 µL/min/mg
inhibition [8]: Active
inhibition [10]: Active
efflux ratio at 2 h [23]: < 1
MIC99 [1]: 26 µM
MIC50 [24]: 6.9 µM (≈ 3.6 µg/mL)
MIC99 [25]: 3.3 µM (≈ 1.72 µg/mL)
microsomal CLint [26]: > 150 µL/min/mg
MIC99 [27]: 19.1 µM (≈ 9.96 µg/mL)
logP [2]: 6.6

CN(C)C[C@@H]1C[C@H](c2cc(Br)cc(Br)c2)N1Cc1ccccc1Br (racemic)
MIC99 [1]: 80 µM
logP [2]: 5.97

FC(F)(F)Oc1ccc([C@H]2C[C@@H](CN3CCCC3)N2Cc2ccccc2OC(F)(F)F)cc1 (racemic)
intrinsic clearance (CLint) [6]: < 60 µL/min/mg
solubility kinetic at 5 min [28]: 7 µM (≈ 3.32 µg/mL)
inhibition [8]: Active
inhibition [10]: Active
efflux ratio at 2 h [23]: < 1
microsomal CLint [26]: > 150 µL/min/mg
logP [2]: 6.93

COc1ccc([C@H]2C[C@@H](CN3CCCC3)N2Cc2ccccc2Br)cc1 (racemic)
logP [2]: 4.68

CC(C)NC[C@@H]1C[C@H](c2ccc(OC(F)(F)F)cc2)N1Cc1ccccc1OC(F)(F)F (racemic)
MIC99 [1]: 23 µM
logP [2]: 6.92

Brc1cc(Br)cc([C@H]2C[C@@H](CN3CCCC3)N2Cc2ccccc2Br)c1 (racemic)
IC50 (HepG2 [29]): > 100 µM
intrinsic clearance (CLint) [6]: < 60 µL/min/mg
inhibition [8]: Active
Activity [9]: 1.9 log10CFU/ml
inhibition [10]: Active
Activity [30]: 0.067%
Activity [31]: 0.065%
Activity [32]: 0.066%
inhibition [33]: Active
Activity [12]: 0.79 log10CFU/ml
Activity [13]: Active
IC50 (HepG2 [34]): > 100 µM
Activity [17]: Dose-Dependent Effect
microsomal CLint [26]: > 150 µL/min/mg

FC(F)(F)c1ccc(C2CCN(C[C@@H]3C[C@H](c4ccccc4)N3Cc3ccccc3Br)CC2)cc1 (racemic)
MIC99 [1]: 100 µM
logP [2]: 7.58

CC(C)NC[C@@H]1C[C@H](c2ccc(OC(F)(F)F)cc2)N1Cc1ccccc1Br (racemic)
MIC99 [1]: 23 µM
logP [2]: 6.26

CC(C)NC[C@@H]1C[C@H](c2ccccc2)N1Cc1ccccc1Br (racemic)
MIC99 [1]: 94 µM
logP [2]: 4.82

FC(F)(F)Oc1ccc(C2CCN(C[C@@H]3C[C@H](c4ccccc4)N3Cc3ccccc3Br)CC2)cc1 (racemic)
MIC99 [1]: 100 µM
logP [2]: 8.14
